# An excerpt weighted towards active compounds, which were near 3.1% of everything screened.
# Cneo AK release – Cryptococcus neoformans cell lysis inducers, primary screen, AK release luminescence, single concentration | C. neoformans lysis, adenylate kinase release luminescence, 4 h; normalised: neutral wells 0, clomiphene wells 100 | lysis activity, % at 15 µM | hit rate 0.2% among 360,000;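 active = mean lysis activity across replicates of at least 80%, whatever share of replicates individually reach that level; inactive = mean lysis activity below 80%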
#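 Test system: log-phase Cryptococcus neoformans yeast cells. Input: 5 × 10^6 yeast cells/mL. Medium: fresh YPD growth medium. Doses: single dose. Incubation: static 4 h at 37 °C with compound, 1 h detection. Measured by: luminescent adenylate kinase detection reagent. Read-out: signal increase indicating cell lysis. Benchmarks: Clomiphene.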
# miR122 inh – miR-122 Renilla sensor signal increase in Huh7, primary screen, miR-122 inhibitor project, cell-based, single point, plate reader | activation (reporter increase), % at 12.5 µM | Huh7 miR-122 Renilla luciferase sensor, 48 h; neutral wells = 0, positive control = 100 | hit rate 0.3% among 340,000;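 active = mean replicate activation score at least 90 and every replicate individually at or above 90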;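 also: higher luciferase means less miR-122 activity so hits act as miR-122 inhibitors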
# HIV Env fusion – inhibitors of HIV-1 Env-driven cell-cell fusion, primary screen, HeLa-JRFL effector, CEM21 target cells, luciferase | inhibition, % at 12.3 µM | hit rate 1.1% among 360,000 | AID 651610, 2012;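 active = mean replicate inhibition score of at least 50 and every replicate individually at or above 50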;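 also: 0% = plate neutral controls and 100% = maraviroc near 300 nM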
# INS-1E GSIS act – GLuc luminescence reporter in INS-1E cells, primary screen for activators of glucose-dependent secretion of insulin. INS-1E GLuc reporter insulin secretion, 2-3 h. activation, % at 16.6 µM. hit rate 0.61% among 370,000;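 active = lowest replicate activation of at least 40%, so every replicate reaches that level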;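 also: 0% = median of neutral control wells and 100% = median of IBMX positive control wells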
# rRNA inh HTS – reduced GFP signal of wild-type E. coli, primary screen, bacterial rRNA inhibitor project, GFP/RFP fluorescence, OD600, single point. E. coli WT GFP vs humanized-ribosome RFP mutants, 24 h; stronger effect = lower value; DMSO median 0, no signal -100. hit rate 1.6% among 350,000. GFP signal change (wild-type ribosome), % (concentration not given with the values);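 active = significant combined selectivity score with lowered wild-type GFP, culture density cut under 30%, mutant RFP and density less affected; inactive = any of these conditions unmet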
# F508del corr – F508del CFTR correction, initial screen, CFBE line, single point. hit rate 0.36% among 350,000. CFBE cells, YFP halide quenching; stimulated with forskolin plus potentiator P3; % fluorescence drop versus neutral controls. AID 720511, 2013. activity (quench increase), % at 7.58 µM;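 active = mean added fluorescence quench of at least 8% versus neutral control, with both replicates also reaching 8%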;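 also: cells transiently co-express mutant CFTR-F508del with the halide-sensitive YFP; corrector assay measuring rescue of mutant channel to the surface after 24 h compound exposure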
# The depositor's hits bear a star; / = no result shown; [ ] = remark or other dose.
SMILES,Cneo AK release,miR122 inh,HIV Env fusion,INS-1E GSIS act,rRNA inh HTS,F508del corr
CO[C@H]1CN(C)C(=O)c2cc(NS(C)(=O)=O)ccc2OC[C@@H](C)N(C(=O)CN(C)C)C[C@H]1C,13,-6[16.7 µM],-23[16.7 µM],-5,3,-1
CCCNC(=O)N(C)C[C@@H]1Oc2ncc(C#CCc3ccccc3)cc2C(=O)N([C@@H](C)CO)C[C@@H]1C,97*,3[16.7 µM],3[16.7 µM],-22,3,-1
COc1ccc(S(=O)(=O)N(C)C[C@@H]2Oc3ccc(NS(=O)(=O)c4ccc(F)cc4)cc3CC(=O)N([C@H](C)CO)C[C@H]2C)cc1,/,-4[16.7 µM],-5[16.7 µM],1,-1,-5
C[C@@]12C(=O)Nc3ccc(Br)cc3C(=O)N1[C@H]1c3cc(Br)ccc3OC[C@@H]1[C@@H]2c1ccccc1,1,/,63*,-4,15,2
CCN(Cc1ccccc1)S(=O)(=O)c1ccc2c(c1)NC(=O)CS2,-5,17,-2,-12,-35*,-1
CC(=O)c1cccc(Nc2ncnc3ccc(Br)cc23)c1,/,/,21,49*,9,-2
CO[C@H]1CN(C)C(=O)c2ccc(NC(=O)Nc3ccccc3F)cc2OC[C@H](C)N(C(C)=O)C[C@@H]1C,51,-11[16.7 µM],-26[16.7 µM],-4,0,-1
COc1ccc2c3c(n(C)c2c1)[C@H](CO)N(C(=O)c1ccc(F)cc1)CC31CN(CC2CCOCC2)C1,/,/,/,-4,4,-4
O=C(N/N=C/c1ccc([N+](=O)[O-])o1)c1cc2c(ccc3ccccc32)o1,/,/,-20,0,-24*,-4
COC(=O)[C@]12C[C@H](CC(=O)NCc3cccc(C(F)(F)F)c3)C(=O)N(CCc3ccc(OC)c(OC)c3)C1=C[C@H](C(C)(C)C)O[C@@H]2C,/,/,-10,/,4,0
O=C(O)C[C@@H]1CC[C@@H]2[C@H](COC[C@H](O)CN2S(=O)(=O)c2ccc(F)cc2)O1,83*,0[16.7 µM],/,-4,5,-2
C[C@H](CO)N1C[C@H](C)[C@@H](CN(C)C(=O)Nc2ccc3c(c2)OCO3)OCCCC[C@H](C)Oc2ccc(NC(=O)Nc3ccc(C(F)(F)F)cc3)cc2C1=O,1,-6[16.7 µM],0[16.7 µM],16,-2,3
O=C(COC(=O)/C=C/c1ccccc1Cl)NC(=O)NCc1ccccc1,-1,-9,/,9,2,8.9*
COc1ccc(C(=O)N2c3ccccc3C=CC2C#N)cc1 (stereo not given),/,/,9,-20,3,0
CN(c1ccc(C(=O)Nc2cccc(O)c2)cc1)S(=O)(=O)c1ccccc1,-1,0,0,6,-27,-2
COc1cc2cnc(-c3ccsc3)cc2cc1OC,-10,/,-10,50*,-13,2
CO[C@H]1CN(C)C(=O)c2ccc(NS(=O)(=O)c3ccc(Oc4ccccc4)cc3)cc2OC[C@@H](C)NC[C@H]1C,-4,/,2[16.7 µM],7,-2,0
C[C@@H]1CN([C@@H](C)CO)C(=O)c2cc(NS(=O)(=O)c3cn(C)cn3)ccc2O[C@H]1CN(C)Cc1ccc(Cl)c(Cl)c1,1,-4[16.7 µM],/,10,-6,-2
CC(C)NC(=O)N(C)C[C@@H]1Oc2c(NS(=O)(=O)c3cn(C)cn3)cccc2C(=O)N([C@H](C)CO)C[C@@H]1C,7,0[16.7 µM],19[16.7 µM],4,3,3
COc1ccccc1NC(=O)Nc1nc2ccc(S(N)(=O)=O)cc2s1,-5,6,-70,6,-16*,5
COc1ccc2c3c([nH]c2c1)[C@H](CO)N(C(=O)C1CC1)CC31CCN(S(C)(=O)=O)CC1,/,/,-23[16.7 µM],7,1,-3
CSc1ccccc1OCc1cc(C(=O)N2CCC(c3ccncc3)CC2)no1,-7,-6,4,-59,-41*,0
Clc1ccc(OCCn2ccnc2)c(Cl)c1,-5,0,-45,49*,/,/
COc1ccc(S(=O)(=O)Nc2ccc3c(c2)CC(=O)N([C@@H](C)CO)C[C@H](C)[C@H](CN(C)S(=O)(=O)c2ccc(C)cc2)O3)cc1,1,-8[16.7 µM],96*[16.7 µM],-13,3,5
COc1ccc(-c2csc(NC(=O)CC(NC(C)=O)c3ccccc3)n2)cc1OC (stereo not given),0,2,11,-33,-28*,1
SMILES,Cneo AK release,miR122 inh,HIV Env fusion,INS-1E GSIS act,rRNA inh HTS,F508del corr
Cc1ccc(CNS(=O)(=O)c2ccc3c(c2)CCN3C(=O)C2CCC2)cc1,0,-1,4,6,5,-1
COc1ccc(NC(=O)Nc2ccc3c(c2)C(=O)N([C@@H](C)CO)C[C@H](C)[C@H](CN(C)C(=O)NC2CCCCC2)O3)cc1,-1,-4[16.7 µM],-10[16.7 µM],-5,1,-1
CSc1nc(N)n2nc(C(C)(C)C)cc2n1,/,/,10,54*,2,-2
O=C(Nc1nc2ccccc2s1)c1cc(-c2ccccc2)nn1-c1ccccc1,-6,-6,/,-3,19,6
C=CCn1c(O)c(N=NC(=S)Nc2ccccc2F)c2ccccc21,/,/,46,11,-21*,6
CCOc1cc2[nH]c(=S)n(C(C)C)c(=O)c2cc1OCC,0,3,-6,/,/,/
COc1ccc(-c2csc(NC3OC(=O)c4c3ccc(OC)c4OC)n2)cc1OC (stereo not given),2,-4,5,/,/,4
COc1ccc(C(=O)OCC(=O)c2cc(OC)ccc2OC)c(OC)c1,0,3,/,8,/,/
CO[C@@H]1CN(C)C(=O)c2cc(NC(=O)Nc3cccc(F)c3)ccc2OC[C@H](C)NC[C@@H]1C,1,7[16.7 µM],/,4,1,3
COc1ccccc1-c1ccc2c(c1)[C@H]1[C@H](CCN1S(=O)(=O)c1cccc(C)c1)[C@@H](CO)N2,59,10[16.7 µM],/,-31,-1,2
Cc1noc(C)c1NC(=O)N(C)C[C@@H]1Oc2c(NC(=O)c3nc4ccccc4s3)cccc2C(=O)N([C@@H](C)CO)C[C@@H]1C,1,9[16.7 µM],/,-10,-4,2
C[C@H]1CN([C@@H](C)CO)C(=O)c2ccccc2-c2ccccc2CO[C@H]1CN(C)Cc1ccc(F)cc1,0,/,73*[16.7 µM],-19,-6,0

# High-throughput results: PubChem, Broad Institute
